# Source: PubChem BioAssay (several laboratories)
# T cruzi inh = T. cruzi replication inhibition; AID 1885; actives 1.4% (n = 300,000); inhibition, % (concentration not given with the values); T. cruzi beta-gal in NIH3T3, luminescence, 90 h;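 active means mean inhibition across valid replicates above about 55%, limit read from the data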;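 further: signal also drops with host cell toxicity which is not excluded here; 0% = plate median of DMSO wells and 100% = zero luminescence signal; higher percent means less beta-gal luminescence so fewer parasites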
#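 System: NIH/3T3 fibroblasts plus reporter T. cruzi. Medium: DMEM plus 2% FBS. Probe or stimulus: 5000 reporter trypomastigotes per well. Compound: single 50 nL compound addition per well in DMSO. Incubation: co-culture of at least 90 h after 3 h attachment. Detection: GalScreen β-gal luminescence, detergent lysis, 60 min. Evaluation: parasite load inhibition, %.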
# UPR XBP1 act = adaptive UPR (XBP1) activation. CHO-XBP1 luciferase reporter, IRE1-XBP1 UPR activation, luminescence; percent of tunicamycin response, DMSO as zero. activation, % at 20 µM. actives 0.33% (n = 330,000). AID 463104;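 active means versus positive control, 20 µM dose yields 30% or more activation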;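 further: 100% = tunicamycin at 10 µg/mL and 0% = DMSO only wells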
#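 incubation = overnight seeding at 37 °C, 6 h compound treatment at 37 °C | assay system = CHO-XBP1 cells stably carrying IRE1-XBP1-driven luciferase reporter | input = 1000 cells per well | detection = luciferase luminescence | dosing = single point, 20 µM final compound, 1% DMSO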
# CHOP UPR activ = apoptotic UPR (CHOP) activation; CHO-CHOP luciferase reporter, luminescence; percent of tunicamycin response over DMSO baseline; activation, % at 10 µM; actives 0.34% (n = 330,000);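 active means at 10 µM dose, activation of 40% or more, normalized to positive control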;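 further: 100% = tunicamycin at 10 µg/mL and 0% = DMSO alone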
#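 System: CHO CHOP reporter cells. Amount: 500 cells per well. Buffer or medium: F12 medium, 10% FBS. Compound dosing: one dose, 10 µM in 0.5% DMSO. Incubation: 6 h compound exposure at 37 °C after overnight seeding. Technique: Steady-Glo luciferase luminescence. Benchmarks: tunicamycin and DMSO controls.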
# Dynein transport = blocks dynein driven cargo transport along microtubules. 3617.4 mouse cells, GR-EGFP nuclear translocation imaging; test concentration mostly 20 µM; stimulated with dexamethasone, 1 µM; hits give low values. z-score, hits read low. actives 0.47% (n = 220,000). AID 1381;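 active means plate z-score of nuclear minus cytoplasmic receptor signal below a set negative limit, without overly bright fluorescence or cell loss, cut at about -3.5 in these data, passing the limit was not always enough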;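 further: z-score of nuclear minus cytoplasmic ring GR-EGFP intensity difference per well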
#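 medium = tetracycline-free induction medium containing charcoal-stripped FBS | also added = 1.0 µM final dexamethasone stimulus | schedule = 48 h induction, 1 h compound, 30 min dex at 37 °C | technique = fixed, Hoechst-stained cells imaged at 10x for EGFP | measure = GR-EGFP nuclear translocation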
# CHOP inh = CHOP inhibition in unfolded protein response; actives 3.8% (n = 220,000); AID 2732; inhibition, % at 10 µM; CHO-K1 CHOP-promoter luciferase, tunicamycin-induced, 15-18 h;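 active means compounds that reduced the stress-induced luciferase reporter signal by more than about 70% of percent inhibition, limit read from the data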;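 further: 0% = tunicamycin plus vehicle and 100% = wells without tunicamycin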
# L major viab = reduces viability of Leishmania major promastigotes. resazurin fluorescence viability. inhibition, % at 10 µM. actives 9% (n = 200,000). AID 1063; in the data active means inhibition above about 50%;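 further: promastigotes grown with compound for 44 hours at 28 °C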
# * marks the source's active call; other numbers are inactive results; . = no result given. The entries come from a sample that favours hits as a whole.
SMILES,T cruzi inh,UPR XBP1 act,CHOP UPR activ,Dynein transport,CHOP inh,L major viab
O=C(NNC(=O)C1CC2CCC1C2)c1sc2ccccc2c1Cl (stereo unspecified),5.6,1.2,10.5,1.44,-6.9,2.7
CCCS(=O)(=O)c1nc(S(=O)(=O)c2ccc(C)cc2)c(N2CCC3(CC2)OCCO3)s1,0.4,-4.3,0.1,.,.,.
O=[N+]([O-])/C=C/c1c(OCc2ccccc2)ccc2ccccc12,54.3,-4.9,-0.3,-0.616,110.3*,100.0*
c1ccc(Cn2nnnc2CN2CCN(Cc3ccc4c(c3)OCO4)CC2)cc1,24.5,-2.9,-1.9,-0.483,21.2,88.5*
CCCCN1C(=O)C(=O)N(CC(=O)c2cc(C)n(-c3cc(C)on3)c2C)C1=O,.,-1.2,0.3,.,.,.
O=C1C2C3CCC(C3)C2C(=O)N1Cc1ccccc1 (stereo unspecified),-30.3,-1.7,0.2,0.889,20.6,56.8*
O=C(CSc1nnc(COc2ccccc2)o1)N1CCCCC1,-11.4,-2.0,-1.6,.,.,.
C#CCSc1nc(N)c2c(n1)OC(N)=C(C#N)C2c1cccnc1 (stereo unspecified),-19.0,3.2,0.0,0.888,-28.1,76.0*
CCCN(c1ccc(C(C)C)cc1)S(=O)(=O)c1c(C)noc1C,11.0,-1.3,-1.2,0.0708,75.7*,8.6
Cc1c(Br)c([N+](=O)[O-])nn1CC(=O)NCCc1c[nH]c2ccccc12,41.2,1.1,0.1,0.529,22.1,68.7*
CC(C)c1ccc(S(=O)(=O)c2cc3cc(Br)ccc3oc2=O)cc1,-12.2,-0.5,1.9,-0.986,88.6*,-6.4
Clc1cccc2c1Sc1ccccc1CC2N1CCNCC1 (stereo unspecified),25.9,10.8,1.4,0.409,40.0,100.4*
COc1cccc(CNCCc2c[nH]c3ccccc23)c1OCc1ccc(F)cc1,49.2,-3.5,-1.5,-0.399,53.8,100.4*
CCCCC(=O)NC(c1ccc(N(C)C)cc1)c1ccc2cccnc2c1O (stereo unspecified),56.6*,4.0,19.0,.,.,.
COc1ccc(S(=O)(=O)Nc2ccccc2C(=O)NCc2cccnc2)cc1OC,-13.2,-0.4,1.9,.,.,.
O=C(CCNS(=O)(=O)c1ccc(Br)cc1)NNC(=O)C1COc2ccccc2O1 (stereo unspecified),.,-1.1,-0.7,.,.,.
Cn1ncc2c(NCc3ccccc3)ncnc21,-1.7,2.2,1.3,-0.351,14.4,-2.9
COc1cccc(CN2CCN(Cc3ccon3)CC2CCO)c1 (stereo unspecified),1.0,1.0,-1.5,-0.558,61.6,-3.7
CCn1c(=O)c2sccc2n(CC(=O)NCCC2=CCCCC2)c1=O,-33.6,-5.3,-0.8,.,.,.
CCc1nc(C)cn1S(=O)(=O)c1cc(C)c(OC)cc1C,-3.8,-1.7,-1.0,-0.395,4.6,32.8
COCCc1nc2ccc(C(=O)N(C)Cc3cccc(-n4nc(C)cc4C)c3)cc2o1,15.6,-3.9,0.3,.,.,.
CCC(CC)C(=O)N1N=C(c2ccc(NS(C)(=O)=O)cc2)CC1c1ccc(C)cc1 (stereo unspecified),6.5,0.8,-0.3,2.53,51.0,.
NC(=O)C1CCN(C(=O)/C(=C/c2ccccc2)NC(=O)c2ccccc2)CC1,-1.8,-2.6,0.6,.,.,.
O=Cc1cc(Br)c(OC(=O)N2CCOCC2)c(Br)c1,-20.0,3.6,1.0,.,.,.
C=CCn1cnc2c(oc3ccccc32)c1=O,-14.7,1.4,4.1,.,.,.
SMILES,T cruzi inh,UPR XBP1 act,CHOP UPR activ,Dynein transport,CHOP inh,L major viab
COc1ccc(S(=O)(=O)N2CCOCC2)cc1NC(=O)CCOc1ccc(C(C)(C)C)cc1,.,4.2,1.6,.,.,.
C/C(=N\Nc1nc2ccccc2[nH]1)c1ccccn1,41.9,-3.3,26.4,.,.,.
O=C(Nc1ccc(Cl)c(Cl)c1)Nc1nnc(CSc2ccccc2)s1,3.0,7.0,6.9,-0.353,77.0*,11.3
Cn1c(=O)c2c(SCc3ccccc3)nc(-c3ccco3)nc2n(C)c1=O,.,.,.,-0.372,-14.5,-5.3
CCOC(=O)/C(C(=O)Nc1ccc(Cl)cc1Cl)=C1/NC(C)(C)Cc2ccccc21,5.7,0.9,2.0,-0.254,-4.9,73.1*
Cn1c(CNC(=O)c2ccc3c(c2)OCO3)nnc1SCC(=O)Nc1ccc(F)cc1F,2.0,2.8,-0.1,.,.,.
CCc1nc(N2CCN(C(=O)c3ccco3)CC2)c(C#N)c2c1COC(C)(C)C2,11.2,-1.6,2.8,.,.,.
CN1CCN(c2nc(-c3ccco3)cc(C(F)(F)F)n2)CC1,27.1,0.0,-0.1,0.184,34.6,2.4
C=CC[C@H](CC(=O)N[C@H](CO)Cc1ccccc1)C(=O)N[C@@H](COC(=O)[C@H](CC=C)CC(=O)OC(C)(C)C)Cc1c[nH]c2ccccc12,.,3.3,2.7,.,.,.
Cc1ccc(C(=O)c2cc3c(cc2N)OCCO3)cc1,-14.1,0.4,0.0,-0.21,73.4*,0.9
O=C(Nc1cccc2ccccc12)c1ccc([N+](=O)[O-])s1,57.3*,-2.3,-0.6,0.297,2.9,100.3*
Cc1ccc(S(=O)(=O)CCC(=O)c2cccc([N+](=O)[O-])c2)cc1,58.0*,-3.4,1.4,.,.,.
CCn1c(SCC(=O)Nc2nc3ccc(OC)cc3s2)nc2c1c(=O)n(C)c(=O)n2C,-4.0,6.9,1.9,-0.413,83.8*,5.8
CCOC(=O)c1ccc(NC(=S)N(CCCN(CC)CC)Cc2ccco2)cc1,7.4,-1.1,-0.9,0.353,14.6,99.7*
OCC[C@@H]1C[C@@H](O)[C@H](O)[C@@]2(OCCc3ccccc32)O1,-18.5,-4.5,1.5,.,.,.
Cc1cc(N2O[C@H]3C=C[C@@H]2C3)no1,.,0.3,-0.5,.,.,.
CC(NC(=O)COc1ccc(Br)cc1)C1CCCO1 (stereo unspecified),-0.5,-3.0,-0.4,.,.,.
Cc1cccc(-c2ncc(CN3CCN(CC(C)C)C(CCO)C3)cn2)c1 (stereo unspecified),27.0,0.1,-1.2,0.161,-9.1,6.6
CN(CC(=O)Nc1ccc(C(N)=O)cc1)CC(=O)Nc1ccccc1Cl,1.8,-3.2,0.9,-0.041,38.8,50.8*
CCNC(=S)N1CCN(c2nc(-c3cccc(OC)c3)cs2)CC1,4.5,-4.7,0.5,.,.,.
O=c1[nH]c2ccc(Cl)cc2c(=O)n1Cc1ccco1,-10.1,3.6,1.0,-0.22,80.6*,3.8
CC1CCN(S(=O)(=O)CCNC(=O)c2ccc3c(c2)OCO3)CC1,-4.2,2.2,2.3,.,.,.
